In ChEMBL document CHEMBL5696442, “Discovery of type II inhibitors of TGFβ-activated kinase 1 (TAK1) and mitogen-activated protein kinase kinase kinase kinase 2 (MAP4K2)” (J Med Chem, 2015) one finds inhibition data, which are given here for three molecules.

The source made the active and inactive calls. The rule behind the calls is not given here.

Assay [1] has as its target Mitogen-activated protein kinase 1 (Homo sapiens) (UniProt P28482). Kind of assay: Inhibition of ERK2 (unknown origin) at 1 uM by Ambit Kinomescan binding assay relative to control.
Assay [2] deals with T1, Dual specificity mitogen-activated protein kinase kinase 4 (Homo sapiens) (UniProt P45985).
T1 sequence (whole entry): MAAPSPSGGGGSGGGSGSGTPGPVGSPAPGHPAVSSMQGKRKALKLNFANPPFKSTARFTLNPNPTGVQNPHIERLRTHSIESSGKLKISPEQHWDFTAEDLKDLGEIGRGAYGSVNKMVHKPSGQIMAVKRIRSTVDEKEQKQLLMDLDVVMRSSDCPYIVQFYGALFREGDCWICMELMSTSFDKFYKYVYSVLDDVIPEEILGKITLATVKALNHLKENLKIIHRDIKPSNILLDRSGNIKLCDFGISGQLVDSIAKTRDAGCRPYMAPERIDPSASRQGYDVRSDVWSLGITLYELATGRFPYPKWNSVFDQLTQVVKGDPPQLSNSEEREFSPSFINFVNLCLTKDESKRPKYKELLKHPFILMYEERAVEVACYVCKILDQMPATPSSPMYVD
Kind of assay: Inhibition of MEK4 (unknown origin) at 10 uM by Ambit Kinomescan binding assay.

The target in assay [3] is Tyrosine-protein kinase ABL (Homo sapiens) (UniProt P00519+P42684). Kind of assay: Inhibition of ABL1/2 K1 labeling site in human Huh-7 cells at 1 uM by KiNativ Profiling analysis relative to control. Format: cell-based.
Assay [4] concerns the target Serine/threonine-protein kinase WNK4 (Homo sapiens) (UniProt Q96J92). Kind of assay: Inhibition of Wnk4 K2 labeling site in human Huh-7 cells at 10 uM by KiNativ Profiling analysis relative to control. Format: cell-based.
The target of assay [5] is Rho-associated protein kinase 1 (Homo sapiens) (UniProt Q13464). Kind of assay: Inhibition of ROCK1 in human Huh-7 cells at 1 uM by KiNativ Profiling analysis relative to control. The class given is cell-based.
Assay [6] addresses Serine/threonine-protein kinase SMG1 (Homo sapiens) (UniProt Q96Q15). Nature of the assay: Inhibition of SMG1 ATP labeling site harbouring DTVTIHSVGGTITILPTKTKPK in human A-375 cells at 0.5 uM by KiNativ Profiling analysis relative to control. Format: cell-based. Put shortly: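 Live A375 melanoma cells treated with compound at 5 or 0.5 μM, then lysed. Lysate kinases were labeled with a lysine-reactive ATP or ADP-biotin probe. Inhibition was read as protection of labeling sites from the probe.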

Assay [7] deals with T2, Dual specificity mitogen-activated protein kinase kinase 5 (Homo sapiens) (UniProt Q13163).
T2 sequence (whole entry): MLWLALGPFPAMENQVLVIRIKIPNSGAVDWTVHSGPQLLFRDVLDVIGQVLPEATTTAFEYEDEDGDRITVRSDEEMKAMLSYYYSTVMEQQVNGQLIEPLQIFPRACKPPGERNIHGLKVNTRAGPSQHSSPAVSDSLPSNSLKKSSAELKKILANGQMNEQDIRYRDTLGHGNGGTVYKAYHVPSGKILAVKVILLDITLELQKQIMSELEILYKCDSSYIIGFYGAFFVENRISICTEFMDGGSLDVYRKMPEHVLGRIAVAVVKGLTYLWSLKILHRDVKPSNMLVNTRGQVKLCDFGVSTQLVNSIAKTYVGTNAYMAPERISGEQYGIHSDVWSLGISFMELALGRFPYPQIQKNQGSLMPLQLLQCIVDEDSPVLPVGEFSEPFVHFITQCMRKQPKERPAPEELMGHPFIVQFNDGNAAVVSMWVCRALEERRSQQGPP
Kind of assay: Inhibition of MAP2K5 Lys2 labeling site in human A-375 cells at 5 uM by KiNativ Profiling analysis relative to control. Format: cell-based.

Assay [8] has as its target Serine/threonine-protein kinase BRSK1 (Homo sapiens) (UniProt Q8TDC3). Kind of assay: Inhibition of BRSK1 (unknown origin) at 10 uM by Ambit Kinomescan binding assay.
Assay [9] has as its target Myosin light chain kinase, smooth muscle (Homo sapiens) (UniProt Q15746). Nature of the assay: Inhibition of smMLCK Lys2 labeling site in human Huh-7 cell lysate at 1 uM by KiNativ Profiling analysis relative to control. Format: subcellular.
Assay [10] in a line: Inhibition of KHS1 Lys2 labeling site harbouring DIKGANILLTDHGDVK in human Huh-7 cells at 1 uM by KiNativ Profiling analysis relative to control. Particulars: condition cancer.
The target of assay [11] is Calcium/calmodulin-dependent protein kinase type II subunit gamma (Homo sapiens) (UniProt Q13555). Kind of assay: Inhibition of CaMK2g Lys2 labeling site in human Huh-7 cell lysate at 1 uM by KiNativ Profiling analysis relative to control. Format: subcellular.
Calcium/calmodulin-dependent protein kinase type II subunit gamma (Homo sapiens), sequence (Q13555 whole entry): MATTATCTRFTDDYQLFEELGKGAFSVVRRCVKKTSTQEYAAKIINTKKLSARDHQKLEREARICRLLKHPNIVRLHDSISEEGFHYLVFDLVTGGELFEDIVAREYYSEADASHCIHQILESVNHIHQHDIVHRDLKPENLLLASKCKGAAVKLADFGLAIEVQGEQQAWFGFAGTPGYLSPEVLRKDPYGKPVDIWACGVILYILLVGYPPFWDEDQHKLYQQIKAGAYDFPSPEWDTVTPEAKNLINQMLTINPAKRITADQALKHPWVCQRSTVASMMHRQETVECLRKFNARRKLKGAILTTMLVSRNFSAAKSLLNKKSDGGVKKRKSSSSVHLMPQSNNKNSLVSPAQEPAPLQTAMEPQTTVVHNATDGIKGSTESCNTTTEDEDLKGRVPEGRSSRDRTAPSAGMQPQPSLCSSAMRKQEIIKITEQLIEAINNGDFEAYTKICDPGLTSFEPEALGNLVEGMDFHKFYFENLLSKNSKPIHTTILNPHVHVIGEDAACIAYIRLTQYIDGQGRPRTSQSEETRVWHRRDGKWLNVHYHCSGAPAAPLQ
The target in assay [12] is T3, Phosphatidylinositol 5-phosphate 4-kinase type-2 alpha (Homo sapiens) (UniProt P48426).
T3 sequence (whole entry): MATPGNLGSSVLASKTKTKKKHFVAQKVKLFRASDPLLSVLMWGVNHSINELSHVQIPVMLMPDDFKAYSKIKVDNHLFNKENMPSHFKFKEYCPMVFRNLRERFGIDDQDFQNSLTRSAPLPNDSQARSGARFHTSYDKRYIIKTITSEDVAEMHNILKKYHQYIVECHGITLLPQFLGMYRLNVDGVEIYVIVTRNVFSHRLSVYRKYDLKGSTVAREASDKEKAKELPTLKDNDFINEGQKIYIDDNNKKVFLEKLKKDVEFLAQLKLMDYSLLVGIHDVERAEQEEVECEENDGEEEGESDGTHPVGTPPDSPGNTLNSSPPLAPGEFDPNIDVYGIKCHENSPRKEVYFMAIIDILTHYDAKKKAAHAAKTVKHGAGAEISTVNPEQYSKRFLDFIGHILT
Kind of assay: Inhibition of PIP4K2A ATP labeling site harbouring AKELPTLKDNDFINEGQK in human Huh-7 cell lysate at 1 uM by KiNativ Profiling analysis relative to control. The class given is subcellular.

Serine/threonine-protein kinase BRSK1 (Homo sapiens), sequence (Q8TDC3 whole entry): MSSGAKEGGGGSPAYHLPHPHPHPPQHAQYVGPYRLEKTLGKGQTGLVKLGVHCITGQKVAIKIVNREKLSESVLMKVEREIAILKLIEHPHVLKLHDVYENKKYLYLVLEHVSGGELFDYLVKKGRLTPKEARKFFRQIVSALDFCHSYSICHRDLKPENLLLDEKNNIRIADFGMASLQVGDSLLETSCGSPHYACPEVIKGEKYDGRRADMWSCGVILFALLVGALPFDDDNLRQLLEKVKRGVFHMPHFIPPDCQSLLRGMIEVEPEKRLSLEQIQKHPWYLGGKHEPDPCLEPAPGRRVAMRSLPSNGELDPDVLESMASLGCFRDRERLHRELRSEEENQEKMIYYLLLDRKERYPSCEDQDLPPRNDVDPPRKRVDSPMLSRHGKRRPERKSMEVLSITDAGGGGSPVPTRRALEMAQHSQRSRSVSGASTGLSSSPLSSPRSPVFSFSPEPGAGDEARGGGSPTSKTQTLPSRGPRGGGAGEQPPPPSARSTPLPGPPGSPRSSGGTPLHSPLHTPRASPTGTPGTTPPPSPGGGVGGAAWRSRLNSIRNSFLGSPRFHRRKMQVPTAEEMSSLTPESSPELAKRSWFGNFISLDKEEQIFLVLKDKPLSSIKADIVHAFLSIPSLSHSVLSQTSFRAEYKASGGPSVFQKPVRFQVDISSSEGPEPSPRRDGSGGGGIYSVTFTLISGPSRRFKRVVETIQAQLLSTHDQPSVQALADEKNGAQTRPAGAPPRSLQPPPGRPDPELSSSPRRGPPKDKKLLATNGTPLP
Serine/threonine-protein kinase SMG1 (Homo sapiens), sequence (Q96Q15 whole entry): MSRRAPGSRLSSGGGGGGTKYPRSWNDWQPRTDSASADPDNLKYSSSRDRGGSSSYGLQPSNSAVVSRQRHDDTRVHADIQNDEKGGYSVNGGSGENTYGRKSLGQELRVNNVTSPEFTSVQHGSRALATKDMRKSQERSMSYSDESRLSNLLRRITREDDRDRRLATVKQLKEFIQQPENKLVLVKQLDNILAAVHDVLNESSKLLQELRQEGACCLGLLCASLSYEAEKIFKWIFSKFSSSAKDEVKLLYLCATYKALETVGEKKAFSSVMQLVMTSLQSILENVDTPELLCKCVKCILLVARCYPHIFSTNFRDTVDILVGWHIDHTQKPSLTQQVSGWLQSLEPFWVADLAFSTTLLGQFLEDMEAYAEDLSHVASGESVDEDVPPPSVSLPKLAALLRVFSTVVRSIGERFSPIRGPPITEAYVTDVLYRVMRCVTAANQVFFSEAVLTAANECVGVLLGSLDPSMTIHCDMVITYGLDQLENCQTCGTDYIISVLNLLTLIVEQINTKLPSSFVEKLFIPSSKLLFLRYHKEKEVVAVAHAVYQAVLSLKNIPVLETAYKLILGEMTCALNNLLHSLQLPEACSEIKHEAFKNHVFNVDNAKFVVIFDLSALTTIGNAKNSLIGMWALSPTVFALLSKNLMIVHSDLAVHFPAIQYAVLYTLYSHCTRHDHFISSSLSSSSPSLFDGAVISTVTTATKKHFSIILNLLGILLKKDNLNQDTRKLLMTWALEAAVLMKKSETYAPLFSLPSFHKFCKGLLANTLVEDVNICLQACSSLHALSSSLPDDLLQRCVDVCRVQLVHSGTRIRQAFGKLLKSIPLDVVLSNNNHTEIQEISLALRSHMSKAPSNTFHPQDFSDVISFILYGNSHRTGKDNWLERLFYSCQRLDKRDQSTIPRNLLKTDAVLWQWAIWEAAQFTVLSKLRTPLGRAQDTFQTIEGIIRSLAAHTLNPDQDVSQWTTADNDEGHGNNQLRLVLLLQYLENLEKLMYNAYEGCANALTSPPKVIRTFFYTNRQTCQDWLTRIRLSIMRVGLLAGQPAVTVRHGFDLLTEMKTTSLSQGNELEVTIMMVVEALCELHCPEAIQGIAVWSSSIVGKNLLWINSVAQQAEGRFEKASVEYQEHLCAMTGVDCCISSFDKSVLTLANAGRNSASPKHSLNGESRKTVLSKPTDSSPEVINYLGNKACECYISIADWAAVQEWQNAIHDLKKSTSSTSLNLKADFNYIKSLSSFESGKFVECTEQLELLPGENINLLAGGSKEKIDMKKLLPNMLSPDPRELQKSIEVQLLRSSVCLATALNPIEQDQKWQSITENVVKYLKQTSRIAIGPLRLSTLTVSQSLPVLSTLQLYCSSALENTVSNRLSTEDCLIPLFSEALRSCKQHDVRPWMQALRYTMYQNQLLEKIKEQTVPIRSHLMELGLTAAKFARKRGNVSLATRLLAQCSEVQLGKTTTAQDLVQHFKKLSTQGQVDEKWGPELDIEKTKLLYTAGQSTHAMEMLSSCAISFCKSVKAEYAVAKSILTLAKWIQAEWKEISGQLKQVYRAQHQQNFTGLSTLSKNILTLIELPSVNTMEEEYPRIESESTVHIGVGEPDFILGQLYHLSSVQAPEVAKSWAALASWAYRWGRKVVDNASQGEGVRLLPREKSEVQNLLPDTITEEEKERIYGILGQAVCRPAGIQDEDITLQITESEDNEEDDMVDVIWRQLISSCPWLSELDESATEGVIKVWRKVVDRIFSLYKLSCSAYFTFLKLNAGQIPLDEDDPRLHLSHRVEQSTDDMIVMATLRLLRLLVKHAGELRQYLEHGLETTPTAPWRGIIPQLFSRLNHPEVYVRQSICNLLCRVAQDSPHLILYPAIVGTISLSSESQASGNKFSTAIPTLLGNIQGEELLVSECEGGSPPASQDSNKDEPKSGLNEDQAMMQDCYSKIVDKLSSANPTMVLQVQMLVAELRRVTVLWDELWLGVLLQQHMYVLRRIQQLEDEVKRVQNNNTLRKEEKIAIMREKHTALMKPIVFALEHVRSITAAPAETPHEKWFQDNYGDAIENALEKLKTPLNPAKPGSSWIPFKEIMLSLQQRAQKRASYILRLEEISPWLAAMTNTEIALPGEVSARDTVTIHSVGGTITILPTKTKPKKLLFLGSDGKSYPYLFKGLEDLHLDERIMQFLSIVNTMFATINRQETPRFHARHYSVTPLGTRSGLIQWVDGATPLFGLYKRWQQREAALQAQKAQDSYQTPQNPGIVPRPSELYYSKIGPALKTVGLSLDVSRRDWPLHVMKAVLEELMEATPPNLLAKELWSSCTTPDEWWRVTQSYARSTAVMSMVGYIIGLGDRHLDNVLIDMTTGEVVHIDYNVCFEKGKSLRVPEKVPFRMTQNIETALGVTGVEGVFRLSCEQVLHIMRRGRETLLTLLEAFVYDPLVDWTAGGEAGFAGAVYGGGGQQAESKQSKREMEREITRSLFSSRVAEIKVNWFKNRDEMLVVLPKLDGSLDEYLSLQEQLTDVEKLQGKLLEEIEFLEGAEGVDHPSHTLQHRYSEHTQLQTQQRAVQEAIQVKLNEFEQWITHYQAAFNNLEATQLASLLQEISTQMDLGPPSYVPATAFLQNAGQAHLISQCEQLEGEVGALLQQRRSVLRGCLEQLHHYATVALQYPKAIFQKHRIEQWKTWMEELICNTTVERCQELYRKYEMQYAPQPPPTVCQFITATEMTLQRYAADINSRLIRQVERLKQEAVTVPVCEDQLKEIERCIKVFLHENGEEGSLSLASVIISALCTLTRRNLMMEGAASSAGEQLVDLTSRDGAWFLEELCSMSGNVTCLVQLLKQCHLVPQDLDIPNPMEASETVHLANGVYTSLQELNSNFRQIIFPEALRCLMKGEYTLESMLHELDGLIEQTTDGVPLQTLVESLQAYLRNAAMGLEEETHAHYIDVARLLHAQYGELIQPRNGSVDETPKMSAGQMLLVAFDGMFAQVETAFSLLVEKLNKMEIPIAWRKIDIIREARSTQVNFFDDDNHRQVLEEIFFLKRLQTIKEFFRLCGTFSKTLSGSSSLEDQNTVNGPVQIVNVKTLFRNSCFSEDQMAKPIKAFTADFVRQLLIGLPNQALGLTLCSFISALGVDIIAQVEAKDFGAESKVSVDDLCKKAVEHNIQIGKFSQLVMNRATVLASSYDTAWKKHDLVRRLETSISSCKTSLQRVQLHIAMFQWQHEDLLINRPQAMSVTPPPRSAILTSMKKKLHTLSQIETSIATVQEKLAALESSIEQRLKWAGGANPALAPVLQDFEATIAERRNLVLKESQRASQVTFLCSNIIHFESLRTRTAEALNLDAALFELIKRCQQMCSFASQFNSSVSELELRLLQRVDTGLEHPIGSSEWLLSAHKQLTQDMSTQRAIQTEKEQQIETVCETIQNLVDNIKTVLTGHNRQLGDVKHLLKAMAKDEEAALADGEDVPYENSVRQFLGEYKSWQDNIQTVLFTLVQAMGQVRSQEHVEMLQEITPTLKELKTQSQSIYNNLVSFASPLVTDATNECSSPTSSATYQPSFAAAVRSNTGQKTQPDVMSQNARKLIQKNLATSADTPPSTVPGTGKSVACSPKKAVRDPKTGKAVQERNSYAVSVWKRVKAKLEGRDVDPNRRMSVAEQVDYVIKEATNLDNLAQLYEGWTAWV

Broadly, the inhibition is the relative decrease from the control value, in per cent. Take `CCN1CCN(Cc2ccc(NC(=O)c3ccc(C)c(/C=C/c4cnc5[nH]ccc5c4OC)c3)cc2C(F)(F)F)CC1`: the inhibition in assay [1] stood at 100%.

Take `CCN1CCN(Cc2ccc(NC(=O)c3ccc(C)c(Oc4ccnc5[nH]ccc45)c3)cc2C(F)(F)F)CC1`: the inhibition result in assay [2] and in assay [8] was “inactive” throughout. Also, the inhibition is 16.4% in assay [3]; -1.5% in assay [4]; -5.5% in assay [5]; -9.1% in [6]; -7.1% in [7].

For the molecule `CNc1cc(Oc2cc(C(=O)Nc3cc(N4CCN(C)CC4)cc(C(F)(F)F)c3)ccc2C)ncn1`, the inhibition was -5.1% in [9], 0.7% in assay [11] and 0.1% in assay [12]. The inhibition at 1 µM in assay [10] was -57.8%.
